According to ChEMBL document CHEMBL4689842, “EUbOPEN Chemogenomics Library wave 1” (2021):

Test system: HEK-293T
Test: Multiplex assay against HEK293T;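 on Population Tubulin-Different-Phenotype (%): share of the cells with healthy nuclei that show this phenotype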
Assay type: toxicity, cell-based
Settings: human
Summary of the method: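 Values for tubulin, mitochondrial-mass and membrane-permeability phenotypes are per cents of cells with healthy nuclei. These cells were identified by CellPathfinder machine-learning gating of live cells that had been stained at seeding with Hoechst33342, BioTracker Green Microtubule Cytoskeleton Dye, MitoTracker Red and Annexin V Alexa Fluor 680 and imaged on a CQ1 microscope at 37°C and 5% CO2 after compound addition. The gating first set Hoechst high-intensity objects apart from normal cells, then split normal cells into healthy, pyknosed or fragmented nuclei, and pyknosed cells into mitotic or apoptotic.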

[1] = 12 h, 1 µM, compound concentration 1 uM, replicate 1
[2] = 12 h, 1 µM, compound concentration 1 uM, replicate 2
[3] = 12 h, 10 µM, compound concentration 10 uM, replicate 1
[4] = 12 h, 10 µM, compound concentration 10 uM, replicate 2
[5] = 24 h, 1 µM, compound concentration 1 uM, replicate 1
[6] = 24 h, 1 µM, compound concentration 1 uM, replicate 2
[7] = 24 h, 10 µM, compound concentration 10 uM, replicate 1
[8] = 24 h, 10 µM, compound concentration 10 uM, replicate 2
[9] = 48 h, 1 µM, compound concentration 1 uM, replicate 1
[10] = 48 h, 1 µM, compound concentration 1 uM, replicate 2
[11] = 48 h, 10 µM, compound concentration 10 uM, replicate 1
[12] = 48 h, 10 µM, compound concentration 10 uM, replicate 2

O=C1N/C(=N/c2ccccc2F)S/C1=C\c1ccc(C(=O)O)cc1
Population Apoptotic (%) [1]: 31%
Population Fragmented Nuclei (%) [1]: 14%
Population Healthy Nuclei (%) [1]: 38%
Population Hoechst High Intensity Objects (%) [1]: 14%
Population Membrane Permeable-Phenotype (%) [1]: 0%
Population Mitochondria Different-Phenotype (%) [1]: 70%
Population Mitotic Cells (%) [1]: 68%
Population Normal (%) [1]: 85%
Population Pyknosed Nuclei (%) [1]: 46%
Population Tubulin-Different-Phenotype (%) [1]: 21%
Total Cell Count [1]: 182
Population Apoptotic (%) [2]: 8%
Population Fragmented Nuclei (%) [2]: 6%
Population Healthy Nuclei (%) [2]: 42%
Population Hoechst High Intensity Objects (%) [2]: 4%
Population Membrane Permeable-Phenotype (%) [2]: 6%
Population Mitochondria Different-Phenotype (%) [2]: 6%
Population Mitotic Cells (%) [2]: 91%
Population Normal (%) [2]: 95%
Population Pyknosed Nuclei (%) [2]: 50%
Population Tubulin-Different-Phenotype (%) [2]: 6%
Total Cell Count [2]: 145
Population Apoptotic (%) [3]: 36%
Population Fragmented Nuclei (%) [3]: 10%
Population Healthy Nuclei (%) [3]: 38%
Population Hoechst High Intensity Objects (%) [3]: 14%
Population Membrane Permeable-Phenotype (%) [3]: 4%
Population Mitochondria Different-Phenotype (%) [3]: 63%
Population Mitotic Cells (%) [3]: 63%
Population Normal (%) [3]: 85%
Population Pyknosed Nuclei (%) [3]: 50%
Population Tubulin-Different-Phenotype (%) [3]: 33%
Total Cell Count [3]: 203
Population Apoptotic (%) [4]: 10%
Population Fragmented Nuclei (%) [4]: 4%
Population Healthy Nuclei (%) [4]: 51%
Population Hoechst High Intensity Objects (%) [4]: 3%
Population Membrane Permeable-Phenotype (%) [4]: 5%
Population Mitochondria Different-Phenotype (%) [4]: 18%
Population Mitotic Cells (%) [4]: 89%
Population Normal (%) [4]: 96%
Population Pyknosed Nuclei (%) [4]: 43%
Population Tubulin-Different-Phenotype (%) [4]: 16%
Total Cell Count [4]: 212
Population Apoptotic (%) [5]: 43%
Population Fragmented Nuclei (%) [5]: 16%
Population Healthy Nuclei (%) [5]: 38%
Population Hoechst High Intensity Objects (%) [5]: 12%
Population Membrane Permeable-Phenotype (%) [5]: 3%
Population Mitochondria Different-Phenotype (%) [5]: 46%
Population Mitotic Cells (%) [5]: 56%
Population Normal (%) [5]: 87%
Population Pyknosed Nuclei (%) [5]: 45%
Population Tubulin-Different-Phenotype (%) [5]: 24%
Total Cell Count [5]: 185
Population Apoptotic (%) [6]: 8%
Population Fragmented Nuclei (%) [6]: 6%
Population Healthy Nuclei (%) [6]: 56%
Population Hoechst High Intensity Objects (%) [6]: 5%
Population Membrane Permeable-Phenotype (%) [6]: 12%
Population Mitochondria Different-Phenotype (%) [6]: 13%
Population Mitotic Cells (%) [6]: 91%
Population Normal (%) [6]: 94%
Population Pyknosed Nuclei (%) [6]: 36%
Population Tubulin-Different-Phenotype (%) [6]: 21%
Total Cell Count [6]: 168
Population Apoptotic (%) [7]: 51%
Population Fragmented Nuclei (%) [7]: 13%
Population Healthy Nuclei (%) [7]: 46%
Population Hoechst High Intensity Objects (%) [7]: 16%
Population Membrane Permeable-Phenotype (%) [7]: 5%
Population Mitochondria Different-Phenotype (%) [7]: 48%
Population Mitotic Cells (%) [7]: 48%
Population Normal (%) [7]: 83%
Population Pyknosed Nuclei (%) [7]: 39%
Population Tubulin-Different-Phenotype (%) [7]: 26%
Total Cell Count [7]: 236
Population Apoptotic (%) [8]: 13%
Population Fragmented Nuclei (%) [8]: 5%
Population Healthy Nuclei (%) [8]: 69%
Population Hoechst High Intensity Objects (%) [8]: 4%
Population Membrane Permeable-Phenotype (%) [8]: 8%
Population Mitochondria Different-Phenotype (%) [8]: 17%
Population Mitotic Cells (%) [8]: 86%
Population Normal (%) [8]: 96%
Population Pyknosed Nuclei (%) [8]: 25%
Population Tubulin-Different-Phenotype (%) [8]: 24%
Total Cell Count [8]: 275
Population Apoptotic (%) [9]: 44%
Population Fragmented Nuclei (%) [9]: 20%
Population Healthy Nuclei (%) [9]: 43%
Population Hoechst High Intensity Objects (%) [9]: 16%
Population Membrane Permeable-Phenotype (%) [9]: 2%
Population Mitochondria Different-Phenotype (%) [9]: 27%
Population Mitotic Cells (%) [9]: 55%
Population Normal (%) [9]: 83%
Population Pyknosed Nuclei (%) [9]: 36%
Population Tubulin-Different-Phenotype (%) [9]: 26%
Total Cell Count [9]: 254
Population Apoptotic (%) [10]: 14%
Population Fragmented Nuclei (%) [10]: 6%
Population Healthy Nuclei (%) [10]: 80%
Population Hoechst High Intensity Objects (%) [10]: 5%
Population Membrane Permeable-Phenotype (%) [10]: 11%
Population Mitochondria Different-Phenotype (%) [10]: 6%
Population Mitotic Cells (%) [10]: 85%
Population Normal (%) [10]: 94%
Population Pyknosed Nuclei (%) [10]: 12%
Population Tubulin-Different-Phenotype (%) [10]: 24%
Total Cell Count [10]: 299
Population Apoptotic (%) [11]: 29%
Population Fragmented Nuclei (%) [11]: 18%
Population Healthy Nuclei (%) [11]: 45%
Population Hoechst High Intensity Objects (%) [11]: 11%
Population Membrane Permeable-Phenotype (%) [11]: 2%
Population Mitochondria Different-Phenotype (%) [11]: 19%
Population Mitotic Cells (%) [11]: 70%
Population Normal (%) [11]: 88%
Population Pyknosed Nuclei (%) [11]: 35%
Population Tubulin-Different-Phenotype (%) [11]: 21%
Total Cell Count [11]: 279
Population Apoptotic (%) [12]: 6%
Population Fragmented Nuclei (%) [12]: 6%
Population Healthy Nuclei (%) [12]: 83%
Population Hoechst High Intensity Objects (%) [12]: 2%
Population Membrane Permeable-Phenotype (%) [12]: 3%
Population Mitochondria Different-Phenotype (%) [12]: 5%
Population Mitotic Cells (%) [12]: 94%
Population Normal (%) [12]: 97%
Population Pyknosed Nuclei (%) [12]: 9%
Population Tubulin-Different-Phenotype (%) [12]: 14%
Total Cell Count [12]: 534

CNc1cc(Oc2cc(C(=O)Nc3cc(N4CCN(C)CC4)cc(C(F)(F)F)c3)ccc2C)ncn1
Population Apoptotic (%) [1]: 79%
Population Fragmented Nuclei (%) [1]: 14%
Population Healthy Nuclei (%) [1]: 13%
Population Hoechst High Intensity Objects (%) [1]: 20%
Population Membrane Permeable-Phenotype (%) [1]: 0%
Population Mitochondria Different-Phenotype (%) [1]: 96%
Population Mitotic Cells (%) [1]: 20%
Population Normal (%) [1]: 79%
Population Pyknosed Nuclei (%) [1]: 72%
Population Tubulin-Different-Phenotype (%) [1]: 89%
Total Cell Count [1]: 263
Population Apoptotic (%) [2]: 41%
Population Fragmented Nuclei (%) [2]: 8%
Population Healthy Nuclei (%) [2]: 21%
Population Hoechst High Intensity Objects (%) [2]: 6%
Population Membrane Permeable-Phenotype (%) [2]: 2%
Population Mitochondria Different-Phenotype (%) [2]: 69%
Population Mitotic Cells (%) [2]: 58%
Population Normal (%) [2]: 93%
Population Pyknosed Nuclei (%) [2]: 70%
Population Tubulin-Different-Phenotype (%) [2]: 76%
Total Cell Count [2]: 213
Population Apoptotic (%) [3]: 86%
Population Fragmented Nuclei (%) [3]: 17%
Population Healthy Nuclei (%) [3]: 3%
Population Hoechst High Intensity Objects (%) [3]: 21%
Population Membrane Permeable-Phenotype (%) [3]: 0%
Population Mitochondria Different-Phenotype (%) [3]: 100%
Population Mitotic Cells (%) [3]: 13%
Population Normal (%) [3]: 78%
Population Pyknosed Nuclei (%) [3]: 80%
Population Tubulin-Different-Phenotype (%) [3]: 83%
Total Cell Count [3]: 256
Population Apoptotic (%) [4]: 98%
Population Fragmented Nuclei (%) [4]: 5%
Population Healthy Nuclei (%) [4]: 4%
Population Hoechst High Intensity Objects (%) [4]: 14%
Population Mitotic Cells (%) [4]: 1%
Population Normal (%) [4]: 85%
Population Pyknosed Nuclei (%) [4]: 89%
Population Tubulin-Different-Phenotype (%) [4]: 60%
Total Cell Count [4]: 127
Population Apoptotic (%) [5]: 73%
Population Fragmented Nuclei (%) [5]: 18%
Population Healthy Nuclei (%) [5]: 12%
Population Hoechst High Intensity Objects (%) [5]: 21%
Population Membrane Permeable-Phenotype (%) [5]: 0%
Population Mitochondria Different-Phenotype (%) [5]: 96%
Population Mitotic Cells (%) [5]: 26%
Population Normal (%) [5]: 78%
Population Pyknosed Nuclei (%) [5]: 69%
Population Tubulin-Different-Phenotype (%) [5]: 81%
Total Cell Count [5]: 269
Population Apoptotic (%) [6]: 41%
Population Fragmented Nuclei (%) [6]: 12%
Population Healthy Nuclei (%) [6]: 36%
Population Hoechst High Intensity Objects (%) [6]: 5%
Population Membrane Permeable-Phenotype (%) [6]: 1%
Population Mitochondria Different-Phenotype (%) [6]: 63%
Population Mitotic Cells (%) [6]: 58%
Population Normal (%) [6]: 94%
Population Pyknosed Nuclei (%) [6]: 51%
Population Tubulin-Different-Phenotype (%) [6]: 70%
Total Cell Count [6]: 284
Population Apoptotic (%) [7]: 88%
Population Fragmented Nuclei (%) [7]: 15%
Population Healthy Nuclei (%) [7]: 0%
Population Hoechst High Intensity Objects (%) [7]: 26%
Population Membrane Permeable-Phenotype (%) [7]: 0%
Population Mitochondria Different-Phenotype (%) [7]: 100%
Population Mitotic Cells (%) [7]: 11%
Population Normal (%) [7]: 73%
Population Pyknosed Nuclei (%) [7]: 84%
Population Tubulin-Different-Phenotype (%) [7]: 100%
Total Cell Count [7]: 264
Population Apoptotic (%) [8]: 97%
Population Fragmented Nuclei (%) [8]: 6%
Population Healthy Nuclei (%) [8]: 3%
Population Hoechst High Intensity Objects (%) [8]: 18%
Population Mitotic Cells (%) [8]: 2%
Population Normal (%) [8]: 81%
Population Pyknosed Nuclei (%) [8]: 89%
Population Tubulin-Different-Phenotype (%) [8]: 75%
Total Cell Count [8]: 126
Population Apoptotic (%) [9]: 68%
Population Fragmented Nuclei (%) [9]: 24%
Population Healthy Nuclei (%) [9]: 21%
Population Hoechst High Intensity Objects (%) [9]: 18%
Population Membrane Permeable-Phenotype (%) [9]: 1%
Population Mitochondria Different-Phenotype (%) [9]: 76%
Population Mitotic Cells (%) [9]: 31%
Population Normal (%) [9]: 81%
Population Pyknosed Nuclei (%) [9]: 54%
Population Tubulin-Different-Phenotype (%) [9]: 74%
Total Cell Count [9]: 297
Population Apoptotic (%) [10]: 40%
Population Fragmented Nuclei (%) [10]: 14%
Population Healthy Nuclei (%) [10]: 65%
Population Hoechst High Intensity Objects (%) [10]: 4%
Population Membrane Permeable-Phenotype (%) [10]: 6%
Population Mitochondria Different-Phenotype (%) [10]: 25%
Population Mitotic Cells (%) [10]: 59%
Population Normal (%) [10]: 95%
Population Pyknosed Nuclei (%) [10]: 19%
Population Tubulin-Different-Phenotype (%) [10]: 51%
Total Cell Count [10]: 421
Population Apoptotic (%) [11]: 91%
Population Fragmented Nuclei (%) [11]: 32%
Population Healthy Nuclei (%) [11]: 1%
Population Hoechst High Intensity Objects (%) [11]: 29%
Population Membrane Permeable-Phenotype (%) [11]: 0%
Population Mitochondria Different-Phenotype (%) [11]: 100%
Population Mitotic Cells (%) [11]: 8%
Population Normal (%) [11]: 70%
Population Pyknosed Nuclei (%) [11]: 66%
Population Tubulin-Different-Phenotype (%) [11]: 33%
Total Cell Count [11]: 273
Population Apoptotic (%) [12]: 98%
Population Fragmented Nuclei (%) [12]: 7%
Population Healthy Nuclei (%) [12]: 5%
Population Hoechst High Intensity Objects (%) [12]: 26%
Population Membrane Permeable-Phenotype (%) [12]: 20%
Population Mitotic Cells (%) [12]: 1%
Population Normal (%) [12]: 73%
Population Pyknosed Nuclei (%) [12]: 87%
Population Tubulin-Different-Phenotype (%) [12]: 80%
Total Cell Count [12]: 131
